# High-throughput results from PubChem BioAssay.
# This excerpt belongs to a sample that is enriched for hits.
# HUVEC inhibit = human endothelial cell proliferation inhibition; 1.1% of 86,000 active; viability, % at 10 µM (by protocol); HUVEC proliferation, CellTiter-Glo luminescence, 72 h; active compounds read low;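 active = viability at or below 30%; inactive = viability above 30%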;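 note: 100% = median luminescence of DMSO-only cell control wells on each plate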
# Fibroblast inh = blocks proliferation of human lung fibroblasts; LL 47 human lung fibroblast viability, ATP luminescence; active compounds read low; viability, % at 10 µM; 1.1% of 85,000 active;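 active = viability at or below 50% in the single dose screen; inactive = viability above 50%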;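 note: compound exposure lasted 72 h before the ATP readout; 100% = median luminescence of untreated cell-only wells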
#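 Signal: luminescent ATP detection, CellTiter-Glo; assay system: LL 47 human lung fibroblasts; input: 1,150 cells/well; incubation: overnight cell rest, 72 h compound treatment at 37 °C; measure: % viability versus median cells-only luminescence; medium: IMEM growth medium with 15% fetal bovine serum; dosing: compound addition at 0.1% DMSO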
# bCat KO growth = beta-catenin-lacking colon tumor cell growth suppression; viability, % at 10 µM; HCT116 beta-catenin knockout viability, CellTiter-Glo, 60 h; active compounds read low; AID 818; 1.5% of 140,000 active;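 active = viability at or under a set limit, the compound median less 4 SD, cut at about 6% in these data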;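 note: 0% = Hyamine 1622 control at 20 µM and 100% = untreated cell control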
# Pyk2 oligo antag = blocks oligomerization of human Pyk2 in cells; Q14289; Q293 cells, Pyk2 FERM NanoBiT luminescence; active compounds read low; z-score (the deposit names both 25 µM and 10 µM); 0.83% of 99,000 active; AID 1347419;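 active = Z-score of -3 or lower, scaled per plate to the spread of control and sample wells; inactive = z-score above -3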;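 note: negative z-score means lost luminescence so less FERM oligomerization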
# H69AR growth 86K = growth inhibitors of human H69AR lung tumor cells; H69AR lung tumor viability, ATP luminescence, 72 h; active compounds read low; viability, % at 10 µM; 6% of 85,000 active;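 active = viability at or below 40%; inactive = viability above 40%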;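 note: multidrug resistant small cell line overexpressing MRP-1 efflux transporter; 100% = mean luminescence of untreated control wells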
# PTEN del growth = PTEN-deleted cell growth suppression; HCT116 PTEN-null viability, CellTiter-Glo, 60 h; active compounds read low; viability, % at 10 µM; 1.2% of 140,000 active;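 active = viability at or below a set limit, 4 SD under the median of all tested compounds, cut at about 3.7% in these data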;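 note: PTEN knockout HCT116 line with beta catenin targeted HCT116 as companion control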
# The depositor's hits bear a star; nt = not tested or not shown.
SMILES,HUVEC inhibit,Fibroblast inh,bCat KO growth,Pyk2 oligo antag,H69AR growth 86K,PTEN del growth
O=C(CSc1nc2ccccc2o1)Nc1cc(C(F)(F)F)ccc1N1CCOCC1,nt,nt,72,-1.2,nt,77
C=CCNC(=O)C1CC(c2cccc(OC)c2)=NO1 (configuration not stated),94,96,65,0.39,2.8*,61
Cc1ccc(S(=O)(=O)N(C)C)cc1NC(=O)c1cncc(Br)c1,nt,nt,27,nt,nt,30
O=C(Nc1cccnc1)c1ccc(Br)s1,82,35*,88,0.38,7.5*,92
CC(C)(C)n1nnnc1CN(Cc1ccco1)Cc1cc2cc3c(cc2[nH]c1=O)OCO3,82,86,76,0.35,35*,71
Cc1[nH]c2c(C)cccc2c1CCNC(=O)c1ccc2c(c1[N+](=O)[O-])C(=O)c1ccccc1C2=O,nt,nt,2.1*,-1,nt,2.0*
CCn1c(SCC(=O)NCc2ccc3c(c2)OCO3)nnc1-c1c[nH]c2ccccc12,nt,nt,83,-0.47,nt,86
O=C(O)CCC(=O)N1CCN(c2cccc(Cl)c2)CC1,99,101,100,0.41,96,91
CCC(C)n1ncn(-c2ccc(N3CCN(c4ccc(OCC5COC(Cn6cncn6)(c6ccc(Cl)cc6Cl)O5)cc4)CC3)cc2)c1=O (configuration not stated),18*,72,nt,nt,62,nt
COc1ccc2cc(CN(CC3COCCO3)S(=O)(=O)c3ccc(Cl)cc3)c(=O)[nH]c2c1 (configuration not stated),102,108,20,-1.7,13*,27
COc1ccc(-n2c(=S)[nH]c3cc(C(=O)NCc4ccco4)ccc3c2=O)cc1OC,102,97,91,-0.08,81,95
CCOc1ccc(OCC)c(Nc2cc(C)nc3nc(C)nn23)c1,66,87,73,nt,32*,59
Cc1cc(S(=O)(=O)Nc2cc(C)c(O)c(C)c2)c(C)s1,88,91,1.9*,-0.11,89,2.1*
C=CCNc1oc(COc2ccc(C)cc2)nc1C#N,98,97,101,nt,92,103
CCn1ncc(C2=NOC(C(=O)NCc3ccc(OC)cc3)C2)c1C (configuration not stated),64,103,36,0.95,21*,37
Cc1cc(C)c(S(=O)(=O)n2cnc3ccccc32)c(C)c1,102,105,102,-0.02,102,102
CCCC1=C(C(=O)OCC)C(c2ccc(OC)c(C)c2OC)C(C#N)=C(N)O1 (configuration not stated),nt,nt,99,nt,nt,92
O=C(NCc1ccc2c(c1)OCO2)C1CCC(CNS(=O)(=O)c2cccc3nsnc23)CC1 (configuration not stated),59,44*,85,nt,96,96
COc1ccc(CNC(=O)c2ccc(Br)o2)cc1,nt,nt,101,nt,nt,101
CCN(CC)CCCNc1nc(-c2ccccc2)nc2ccccc12,79,90,61,-0.22,77,67
COc1ccc2c(c1)-c1c(ssc1=S)C(C)(C)N2S(=O)(=O)c1ccc(C)cc1,nt,nt,14,nt,nt,14
COc1cccc2sc(Nc3nnc(-c4ccc(F)cc4)o3)nc12,2.9*,62,13,nt,35*,15
COc1ccc(NC(=O)Cn2c(=O)n(CC(=O)NCc3ccco3)c(=O)c3ccccc32)cc1,nt,nt,93,-1,nt,100
COc1ccc(-c2c(C(F)(F)F)oc3cc(OCC(=O)Nc4ccccc4C(F)(F)F)ccc3c2=O)cc1OC,nt,nt,1.4*,nt,nt,5
N#CCSc1nc(Nc2ccc3c(c2)OCO3)c2ccccc2n1,65,89,69,-4.2*,46,74
SMILES,HUVEC inhibit,Fibroblast inh,bCat KO growth,Pyk2 oligo antag,H69AR growth 86K,PTEN del growth
COc1cccc(-c2cc(C(=O)Nc3cccc(O)c3)no2)c1,nt,nt,105,-0.73,nt,88
COc1ccc(-c2nnc(SCC(=O)c3ccc[nH]3)o2)cc1,nt,nt,96,1.8,nt,93
CCCCn1c(=N)n(CC(O)COc2cccc(C)c2)c2ccccc21 (configuration not stated),87,70,1.7*,0.95,1.6*,1.5*
Cc1nc2ccc(S(=O)(=O)Nc3ccccc3C)cc2s1,67,91,56,-0.76,33*,56
COc1ccc(N2CCN(Cc3nc(N)nc(Nc4ccccc4OC)n3)CC2)cc1,98,103,86,-0.18,7.7*,96
O=S(=O)(Nc1ccc(-c2csc(-c3ccccc3)n2)cc1)c1ccccc1,nt,nt,88,nt,nt,94
CCOC(=O)C(=Cc1cc(=O)c(OC)co1)C(=O)OCC,nt,nt,1.9*,nt,nt,1.4*
C/C(Cl)=C\Cn1c(N2CCCC2)nc2c1c(=O)[nH]c(=O)n2C,96,92,105,-0.41,70,95
O=C(NC1(C(F)(F)F)N=C2SCCN2C1=O)c1cccnc1 (configuration not stated),nt,nt,99,nt,nt,102
CCOC(=O)c1c(C)n(C)c2cc(Br)c(C)cc12,98,99,90,-0.56,97,95
CCOC(=O)C1=C(O)/C(=C/c2cc(OC)c(OC)c(OC)c2)SC1=Nc1ccc(OC)cc1,nt,nt,86,-2,nt,86
CCOC(=O)c1cc2oc(C(c3nnnn3C3CCCCC3)N3CCOCC3)cc2[nH]1 (configuration not stated),75,94,38,0.79,9.8*,34
O=C(Cc1ccc(-n2c(=O)[nH]c3ccsc3c2=O)cc1)N1CCN(c2ccc(Cl)cc2)CC1,nt,nt,91,nt,nt,91
COc1ccc(-c2[nH]n(-c3ccc([N+](=O)[O-])cc3)c(=O)c2C=NCc2ccccc2)cc1,nt,nt,86,nt,nt,82
COc1ccc(CC(=O)Nc2cccc(-c3nnc(-c4ccccc4)o3)c2)cc1OC,46,54,50,-3.6*,51,23
Cn1nc(CC(=O)NCc2ccc(F)cc2)c2ccccc2c1=O,104,93,69,nt,97,74
Cc1ccc(N(CC(=O)N/N=C/c2cccc(Br)c2)S(C)(=O)=O)cc1,nt,nt,81,nt,nt,52
CC(C)(C)c1ccc(-c2nnc(SCCN3C(=O)c4ccccc4C3=O)o2)cc1,103,101,102,0.95,102,91
CC(NC(=O)Cc1cccs1)c1ccc2c(c1)OCO2 (configuration not stated),121,102,97,-0.3,95,116
Cc1ccccc1N1C(=O)c2ccccc2N2C(=O)c3ccccc3C12 (configuration not stated),85,80,76,0.71,58,75
Cc1ccc(-c2nnc(N3CCN(C(=O)CSc4ncn[nH]4)CC3)c3ccccc23)cc1,105,2.9*,41,-0.64,76,47
CC(=O)N1CCN(C(=O)COc2ccc(Br)cc2)CC1,100,99,113,0.32,107,107
Cc1cc(OCC(=O)N(C(C)C)C(C)C)cc(C)c1Br,nt,nt,85,nt,nt,82
C=CCn1c(SC(C)C(=O)NCc2ccc3c(c2)OCO3)nc2scc(-c3ccccc3)c2c1=O (configuration not stated),74,94,81,-1.2,34*,66
COc1cc2c3nnc(-c4ccc(F)cc4)c-3cn(Cc3cccc(C)c3)c2cc1OC,2.3*,3.2*,82,nt,1.1*,74
COc1ccc(CNc2nc3ccccc3n2Cc2ccc(Cl)cc2)cc1OC,nt,nt,68,nt,nt,67
